Reference: ChEMBL document CHEMBL4130382, “Novel unsaturated glycyrrhetic acids derivatives: Design, synthesis and anti-inflammatory activity” (Eur J Med Chem, 2017)
The source made the active and inactive calls. No cut-off for these calls is given here.

Key:
[1] = Cytotoxicity against mouse RAW264.7 cells assessed as cell viability at 40 uM after 24 hrs by MTT assay (reference value: 100%); type: cell-based; settings: read-out: Activity
How it was run: (§1)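 RAW264.7 cells seeded at 6×10^3 cells/well and cultured 24 h. Compounds diluted in DMEM for 24 h exposure. MTT 0.5 mg/mL added for 4 h, formazan dissolved in DMSO, OD read at 570 nm. Viability given as % of medium-only blank. Three independent experiments.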

[2] = test system: RAW264.7; test: Antiinflammatory activity in mouse RAW264.7 cells assessed as inhibition of LPS-induced NO production by measuring nitrite level at 20 uM pretreated for 2 hrs followed by LPS challenge measured after 24 hrs by Griess assay; type: functional, cell-based
How it was run: (§2)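 RAW264.7 cells grown in DMEM with 10% FBS plus penicillin/streptomycin at 37 °C and 5% CO2. Seeded at 1×10^5 cells/well and cultured 20 h. Pretreated 2 h with compounds in serum-free medium, then LPS 1 µg/mL for 24 h. Nitrite read with Griess reagent at 540 nm. Inhibition = (LPS-only − treated)/(LPS-only − medium blank) × 100%. Mean ± SD, n = 3.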

[3] = test system: RAW264.7; test: Antiinflammatory activity in mouse RAW264.7 cells assessed as inhibition of LPS-induced NO production by measuring nitrite level at 40 uM pretreated for 2 hrs followed by LPS challenge measured after 24 hrs by Griess assay relative to control; type: functional; how it was run: as §2
[4] = test system: RAW264.7; test: Antiinflammatory activity in mouse RAW264.7 cells assessed as inhibition of LPS-stimulated IL-6 production preincubated for 2 hrs followed by LPS stimulaton measured after 24 hrs by ELISA; type: functional, cell-based
How it was run: (§3)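 Cells at 7×10^4/well cultured 24 h, then pretreated 2 h with 10–40 µM compound. LPS 1 µg/mL added for 24 h. IL-6 and TNF-α measured in supernatant by mouse ELISA kits.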

[5] = test system: RAW264.7; test: Antiinflammatory activity in mouse RAW264.7 cells assessed as inhibition of LPS-stimulated TNF-alpha production preincubated for 2 hrs followed by LPS stimulaton measured after 24 hrs by ELISA; type: functional, cell-based; how it was run: as §3
[6] = test system: RAW264.7; test: Antiinflammatory activity in mouse RAW264.7 cells assessed as inhibition of LPS-stimulated COX-2 production at 40 uM preincubated with compound followed by LPS stimulation measured after 24 hrs by Western blot relative to control; type: functional
How it was run: (§4)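 Cells at 2×10^6/well cultured 24 h. Medium replaced with fresh medium containing 10–40 µM compound, or Bay 11-7082 20 µM as NF-κB inhibitor control, plus LPS 1 µg/mL for 24 h. Lysates in IP buffer with 1 mM PMSF; protein by BCA. Equal protein run on 12.5% SDS-PAGE, PVDF, ECL detection for iNOS and COX-2. Mean ± SD, n = 3.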

[7] = test system: RAW264.7; test: Antiinflammatory activity in mouse RAW264.7 cells assessed as inhibition of LPS-stimulated iNOS production at 40 uM preincubated with compound followed by LPS stimulation measured after 24 hrs by Western blot relative to control; type: functional; how it was run: as §4
[8] = test system: RAW264.7; test: Antiinflammatory activity in mouse RAW264.7 cells assessed as inhibition of LPS-stimulated COX-2 production preincubated with compound followed by LPS stimulation measured after 24 hrs by Western blot; type: functional, cell-based; how it was run: as §4
[9] = test system: RAW264.7; test: Antiinflammatory activity in mouse RAW264.7 cells assessed as inhibition of LPS-stimulated iNOS production preincubated with compound followed by LPS stimulation measured after 24 hrs by Western blot; type: functional, cell-based; how it was run: as §4
[10] = molecular target: Transcription factor p65 (Mus musculus) (UniProt Q04207); test: Inhibition of LPS-induced NFkappaB p65 phosphorylation in mouse RAW264.7 cells preincubated with compound followed by LPS stimulation measured after 30 mins by Western blot; type: cell-based
Chain of Transcription factor p65 (Mus musculus) (Q04207 whole entry): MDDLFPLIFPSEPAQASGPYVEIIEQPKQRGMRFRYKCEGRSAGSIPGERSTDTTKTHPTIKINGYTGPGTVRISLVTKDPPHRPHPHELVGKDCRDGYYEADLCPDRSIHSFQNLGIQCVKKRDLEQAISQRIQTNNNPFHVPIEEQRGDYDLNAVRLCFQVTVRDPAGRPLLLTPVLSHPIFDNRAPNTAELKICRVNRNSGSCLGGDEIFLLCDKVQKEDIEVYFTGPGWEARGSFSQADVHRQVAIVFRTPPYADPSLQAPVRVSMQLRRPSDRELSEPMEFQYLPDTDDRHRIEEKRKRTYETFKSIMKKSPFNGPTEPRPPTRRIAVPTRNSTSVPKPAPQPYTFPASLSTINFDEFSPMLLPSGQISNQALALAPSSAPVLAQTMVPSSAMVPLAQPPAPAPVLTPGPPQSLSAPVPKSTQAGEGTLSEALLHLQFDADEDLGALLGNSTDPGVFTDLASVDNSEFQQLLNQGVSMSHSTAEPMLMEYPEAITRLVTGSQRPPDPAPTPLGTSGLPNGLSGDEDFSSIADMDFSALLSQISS
How it was run: (§5)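 Cells at 2×10^6/well cultured 24 h, then given 10–40 µM compound with LPS 1 µg/mL for 30 min; Bay 11-7082 20 µM as control. Lysates in IP buffer with PMSF; equal protein on 12.5% SDS-PAGE, PVDF. Blocked in 5% milk/TBST, primary antibodies to phospho and total JNK, ERK1/2, p38, IκB and p65 at 1:1000 overnight at 4 °C, ECL detection. Mean ± SD, n = 3.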

[11] = molecular target: Transcription factor p65 (Mus musculus) (UniProt Q04207); test: Inhibition of LPS-induced NFkappaB p65 nuclear translocation in mouse RAW264.7 cells at 20 to 40 uM preincubated for 1 hr followed by LPS stimulation measured after 3 hrs by DAPI staining-based immunofluorescence assay; type: cell-based
How it was run: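 Cells at 7×10^4/well cultured 24 h, pretreated with 20 or 40 µM compound, then LPS 1 µg/mL for 3 h. Fixed in 4% formaldehyde, permeabilized with 0.3% Triton X-100, blocked with 5% BSA. Stained overnight with anti-p65, then Alexa Fluor 488 anti-rabbit; nuclei counterstained with DAPI and imaged.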

[12] = test system: RAW264.7; test: Inhibition of LPS-induced ERK phosphorylation in mouse RAW264.7 cells at 40 uM preincubated with compound followed by LPS stimulation measured after 30 mins by Western blot; type: cell-based; how it was run: as §5
[13] = test system: RAW264.7; test: Inhibition of LPS-induced JNK phosphorylation in mouse RAW264.7 cells at 10 to 40 uM preincubated with compound followed by LPS stimulation measured after 30 mins by Western blot; type: cell-based; how it was run: as §5
[14] = molecular target: MAP kinase p38 (Mus musculus) (UniProt P47811+O08911+Q9WUI1+Q9Z1B7); test: Inhibition of LPS-induced p38 MAPK phosphorylation in mouse RAW264.7 cells at 10 to 40 uM preincubated with compound followed by LPS stimulation measured after 30 mins by Western blot; type: cell-based; how it was run: as §5
[15] = Cytotoxicity against mouse RAW264.7 cells assessed as cell viability at 20 uM after 24 hrs by MTT assay (reference value: 100%); type: cell-based; settings: read-out: Activity; how it was run: as §1

Compound	viability at 24 h, 40 µM [1]	inhibition [2]	inhibition [3]	viability at 24 h, 20 µM [15]	other results
Cc1cccc(NC(=O)/C=C/[C@@]2(C)CC[C@]3(C)CC[C@]4(C)C(=CC(=O)[C@@H]5[C@@]6(C)CC[C@H](O)C(C)(C)[C@@H]6CC[C@]54C)[C@@H]3C2)c1	99.3%	inactive	inactive	–	–
CN1CCN(C(=O)/C=C/[C@@]2(C)CC[C@]3(C)CC[C@]4(C)C(=CC(=O)[C@@H]5[C@@]6(C)CC[C@H](O)C(C)(C)[C@@H]6CC[C@]54C)[C@@H]3C2)CC1	96.6%	–	–	–	inhibition at 40 µM [3]: > 70%; IC50 [4]: 13.3 µM; inhibition [4]: Dose-dependent effect; inhibition [5]: Dose-dependent effect; inhibition at 40 µM [6]: 55.6%; inhibition at 40 µM [7]: 76.9%; inhibition [8]: Dose-dependent effect; inhibition [9]: Dose-dependent effect; inhibition [10]: Dose-dependent effect; inhibition [11]: Active; inhibition [12]: Active; inhibition [13]: inactive; inhibition [14]: inactive
CNC(=O)/C=C/[C@@]1(C)CC[C@]2(C)CC[C@]3(C)C(=CC(=O)[C@@H]4[C@@]5(C)CC[C@H](O)C(C)(C)[C@@H]5CC[C@]43C)[C@@H]2C1	100%	Active	Active	–	–
CCN1CCN(C(=O)/C=C/[C@@]2(C)CC[C@]3(C)CC[C@]4(C)C(=CC(=O)[C@@H]5[C@@]6(C)CC[C@H](O)C(C)(C)[C@@H]6CC[C@]54C)[C@@H]3C2)CC1	98.4%	–	–	–	inhibition at 40 µM [3]: > 70%; IC50 [4]: 15.5 µM; inhibition [4]: Dose-dependent effect; inhibition [5]: Dose-dependent effect
CC1(C)[C@@H](O)CC[C@]2(C)[C@H]3C(=O)C=C4[C@@H]5C[C@@](C)(/C=C/C(=O)O)CC[C@]5(C)CC[C@@]4(C)[C@]3(C)CC[C@@H]12	99.2%	Active	Active	–	–
CC1(C)[C@@H](O)CC[C@]2(C)[C@H]3C(=O)C=C4[C@@H]5C[C@@](C)(/C=C/C(=O)NNC(N)=O)CC[C@]5(C)CC[C@@]4(C)[C@]3(C)CC[C@@H]12	–	–	–	96.7%	–
CC1(C)[C@@H](O)CC[C@]2(C)[C@H]3C(=O)C=C4[C@@H]5C[C@@](C)(/C=C/C(=O)NCCc6ccccc6)CC[C@]5(C)CC[C@@]4(C)[C@]3(C)CC[C@@H]12	–	inactive	inactive	93%	–
CC(=O)O[C@H]1CC[C@]2(C)[C@H]3C(=O)C=C4[C@@H]5C[C@@](C)(/C=C/C(=O)OCc6ccccc6)CC[C@]5(C)CC[C@@]4(C)[C@]3(C)CC[C@H]2C1(C)C	–	inactive	inactive	96.9%	–
CC(C)N(C(=O)/C=C/[C@@]1(C)CC[C@]2(C)CC[C@]3(C)C(=CC(=O)[C@@H]4[C@@]5(C)CC[C@H](O)C(C)(C)[C@@H]5CC[C@]43C)[C@@H]2C1)C(C)C	–	Active	–	95.8%	–
CC1(C)[C@@H](O)CC[C@]2(C)[C@H]3C(=O)C=C4[C@@H]5C[C@@](C)(/C=C/C(=O)NCCCCl)CC[C@]5(C)CC[C@@]4(C)[C@]3(C)CC[C@@H]12	95%	–	–	–	–
CC1(C)[C@@H](O)CC[C@]2(C)[C@H]3C(=O)C=C4[C@@H]5C[C@@](C)(/C=C/C(=O)NNc6ccccc6)CC[C@]5(C)CC[C@@]4(C)[C@]3(C)CC[C@@H]12	–	inactive	inactive	94.8%	–
CC(C)NC(=O)/C=C/[C@@]1(C)CC[C@]2(C)CC[C@]3(C)C(=CC(=O)[C@@H]4[C@@]5(C)CC[C@H](O)C(C)(C)[C@@H]5CC[C@]43C)[C@@H]2C1	97.6%	Active	–	–	–
CC1(C)[C@@H](O)CC[C@]2(C)[C@H]3C(=O)C=C4[C@@H]5C[C@@](C)(/C=C/C(=O)NCCCN6CCOCC6)CC[C@]5(C)CC[C@@]4(C)[C@]3(C)CC[C@@H]12	99.8%	Active	Active	–	–
CC1(C)[C@@H](O)CC[C@]2(C)[C@H]3C(=O)C=C4[C@@H]5C[C@@](C)(/C=C/C(=O)NCCO)CC[C@]5(C)CC[C@@]4(C)[C@]3(C)CC[C@@H]12	–	Active	Active	93.6%	–
CCNC(=O)/C=C/[C@@]1(C)CC[C@]2(C)CC[C@]3(C)C(=CC(=O)[C@@H]4[C@@]5(C)CC[C@H](O)C(C)(C)[C@@H]5CC[C@]43C)[C@@H]2C1	92%	Active	Active	–	–
CN(C)C(=O)/C=C/[C@@]1(C)CC[C@]2(C)CC[C@]3(C)C(=CC(=O)[C@@H]4[C@@]5(C)CC[C@H](O)C(C)(C)[C@@H]5CC[C@]43C)[C@@H]2C1	99.5%	Active	Active	–	–
CC1(C)[C@@H](O)CC[C@]2(C)[C@H]3C(=O)C=C4[C@@H]5C[C@@](C)(C(=O)O)CC[C@]5(C)CC[C@@]4(C)[C@]3(C)CC[C@@H]12 [ENOXOLONE]	102%	Active	Active	–	–
CCOC(=O)/C=C/[C@@]1(C)CC[C@]2(C)CC[C@]3(C)C(=CC(=O)[C@@H]4[C@@]5(C)CC[C@H](OC(C)=O)C(C)(C)[C@@H]5CC[C@]43C)[C@@H]2C1	–	–	–	94.3%	–
CC1(C)[C@@H](O)CC[C@]2(C)[C@H]3C(=O)C=C4[C@@H]5C[C@@](C)(/C=C/C(=O)N6CCOCC6)CC[C@]5(C)CC[C@@]4(C)[C@]3(C)CC[C@@H]12	97.5%	inactive	inactive	–	–
CC(O)CNC(=O)/C=C/[C@@]1(C)CC[C@]2(C)CC[C@]3(C)C(=CC(=O)[C@@H]4[C@@]5(C)CC[C@H](O)C(C)(C)[C@@H]5CC[C@]43C)[C@@H]2C1 (stereo not given in full)	–	Active	Active	91.4%	–
